{"source": "paper PMC11359639", "about": "(ACS Omega, 2024)", "key": {"TNF-α [1]": {"test_system": "TNF-α", "experiment": "TNF-α level in supernatant of LPS-induced RAW264.7 cells", "format": "cell-based", "conditions": "RAW264.7 cells supernatant, LPS 1 μg/mL, 1 μM, 48 h", "in_short": "(§1)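 RAW264.7 cells were allowed to attach, then the medium was replaced with 1 μg/mL LPS plus test compound at final concentrations of 1, 10 and 100 μM, with DMSO used for solubilisation where needed. […] After 48 h culture, the supernatant was assayed for IL-1β, IL-6 and TNF-α. Values are means of three independent experiments, mean ± SD, compared by one-way ANOVA.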"}, "IL-1β": {"test_system": "IL-1β", "experiment": "IL-1β level in supernatant of LPS-induced RAW264.7 cells", "format": "cell-based", "conditions": "RAW264.7 cells supernatant, LPS 1 μg/mL, 1 μM, 48 h", "in_short": "as §1"}, "IL-6 [2]": {"test_system": "IL-6", "experiment": "IL-6 level in supernatant of LPS-induced RAW264.7 cells", "format": "cell-based", "conditions": "RAW264.7 cells supernatant, LPS 1 μg/mL, 1 μM, 48 h", "in_short": "as §1"}, "NF-κB [3]": {"test_system": "NF-κB", "experiment": "NF-κB protein expression in RAW264.7 cells by Western blot", "format": "cell-based", "conditions": "LPS-induced RAW264.7 cells, 1 μM, 24 h, vs model group"}, "NF-κB [4]": {"test_system": "NF-κB", "experiment": "NF-κB mRNA expression in RAW264.7 cells by RT-PCR", "format": "cell-based", "conditions": "LPS-induced RAW264.7 cells, 1 μM, 24 h, vs model group"}, "TLR4 [5]": {"test_system": "TLR4", "experiment": "TLR4 protein expression in RAW264.7 cells by immunofluorescence", "format": "cell-based", "conditions": "LPS-induced RAW264.7 cells, 1 μM, 24 h, vs model group", "in_short": "(§2)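 They were PBS-washed, fixed in 4% fixative for 45 min, permeabilised with 0.25% Triton for 15 min and blocked with 5% BSA for 10 min. Staining used rabbit anti-mouse TLR4 or TNF-α (1:100, 4 °C overnight), FITC anti-rabbit (1:400, 37 °C, 30 min) and DAPI. Mean cell fluorescence was read by confocal microscopy.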"}, "NF-κB [6]": {"test_system": "NF-κB", "experiment": "NF-κB protein expression in RAW264.7 cells by immunofluorescence", "format": "cell-based", "conditions": "LPS-induced RAW264.7 cells, 1 μM, 24 h, vs model group"}, "[7]": {"test_system": "CIA (collagen-induced arthritis) model", "experiment": "Rat CIA", "format": "in vivo", "conditions": "for paw volume of rats: CIA rats, 15 days"}, "TLR4 [8]": {"test_system": "TLR4", "experiment": "TLR4 protein expression in RAW264.7 cells by Western blot", "format": "cell-based", "conditions": "LPS-induced RAW264.7 cells, 1 μM, 24 h, vs model group", "in_short": "(§3)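 Lysis was in RIPA containing 1% PMSF on ice for 3–4 h, followed by centrifugation at 12000 rpm for 15 min. Supernatants were stored at −80 °C, and TLR4 and TNF-α protein were detected by Western blot.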"}, "TNF-α [9]": {"test_system": "TNF-α", "experiment": "TNF-α protein expression in RAW264.7 cells by immunofluorescence", "format": "cell-based", "conditions": "LPS-induced RAW264.7 cells, 1 μM, 24 h, vs model group", "in_short": "as §2"}, "IL-6 [10]": {"test_system": "IL-6", "experiment": "Rat CIA model, serum IL-6 concentration", "format": "in vivo", "conditions": "CIA rats, 50 and 100 (mg/kg)/day oral, compared with model group"}, "[11]": {"experiment": "Pharmacokinetics in Sprague-Dawley rats", "format": "in vivo, rat", "conditions": "for maximum concentration: SD rats; for half-life: male, Sprague-Dawley, rat, plasma", "in_short": "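Male SD rats (6–8 weeks) received test compound in 10% DMSO + 10% Solutol HS15 + 80% (20% HP-β-CD saline), either 20 mg/kg via foot dorsal vein or 100 mg/kg by oral gavage. Samples were kept on wet ice and spun at 2000g for 5 min at 4 °C within 15 min. Plasma was analysed by LC-MS/MS.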"}, "TNF-α [12]": {"test_system": "TNF-α", "experiment": "TNF-α protein expression in RAW264.7 cells by Western blot", "format": "cell-based", "conditions": "LPS-induced RAW264.7 cells, 1 μM, 24 h, vs model group", "in_short": "as §3"}, "TNF-α [13]": {"test_system": "TNF-α", "experiment": "TNF-α mRNA expression in RAW264.7 cells by RT-PCR", "format": "cell-based", "conditions": "LPS-induced RAW264.7 cells, 1 μM, 24 h, vs model group"}, "TNF-α [14]": {"test_system": "TNF-α", "experiment": "Rat CIA model, serum TNF-α concentration", "format": "in vivo", "conditions": "CIA rats, 50 and 100 (mg/kg)/day oral, compared with model group"}, "TLR4 [15]": {"test_system": "TLR4", "experiment": "TLR4 mRNA expression in RAW264.7 cells by RT-PCR", "format": "cell-based", "conditions": "LPS-induced RAW264.7 cells, 1 μM, 24 h, vs model group"}}, "note": "Entries after “also recorded” stand apart in the source; their conditions may differ."}
{"smiles": "COC(=O)C1CCC(C(=O)CC(C)=O)C1=O", "note": "(stereo not drawn) [Compound 3g, Methyl 2-oxo-3-(3-oxobutanoyl)cyclopentane-1-carboxylate]", "values": [{"measurement": "Inflammatory factor TNF-α", "setting": "TNF-α [1]", "value": "339.8 ± 49.2", "unit": "pg/L"}, {"measurement": "Inflammatory factor IL-1β", "setting": "IL-1β", "value": "408.2 ± 69.1", "unit": "pg/L"}, {"measurement": "Inflammatory factor IL-6", "setting": "IL-6 [2]", "value": "170.3 ± 25.3", "unit": "pg/L"}]}
{"smiles": "CC(=O)CC(=O)C1CC(C)C(=O)C1=O", "note": "(stereo not drawn) [Compound 3k, 3-Methyl-5-(3-oxobutanoyl) cyclopentane-1,2-dione]", "values": [{"measurement": "Inflammatory factor TNF-α", "setting": "TNF-α [1]", "value": "217.8 ± 20.3", "unit": "pg/L"}, {"measurement": "Inflammatory factor IL-1β", "setting": "IL-1β", "value": "278.6 ± 58.1", "unit": "pg/L"}, {"measurement": "expression of NF-κB protein (Western blot)", "setting": "NF-κB [3]", "value": "significantly down-regulated"}, {"measurement": "expression of NF-κB gene (RT-PCR)", "setting": "NF-κB [4]", "value": "significant down-regulated"}, {"measurement": "expression of TLR4 protein (immunofluorescence)", "setting": "TLR4 [5]", "value": "significantly down-regulated"}, {"measurement": "expression of NF-κB protein (immunofluorescence)", "setting": "NF-κB [6]", "value": "significantly down-regulated"}, {"measurement": "paw volume of rats", "setting": "[7]; high dose 100 (mg/kg)/day oral", "value": "basically unchanged"}, {"measurement": "paw volume of rats", "setting": "[7]; low dose 50 (mg/kg)/day oral", "value": "basically unchanged"}, {"measurement": "effect in collagen-induced arthritis model compared with methotrexate", "setting": "[7]; administered orally", "value": "effects similar to those of methotrexate; also recorded: effect similar to that of the positive control group methotrexate"}, {"measurement": "expression of TLR4 protein (Western blot)", "setting": "TLR4 [8]", "value": "significantly down-regulated"}, {"measurement": "expression of TNF-α protein (immunofluorescence)", "setting": "TNF-α [9]", "value": "significantly down-regulated"}, {"measurement": "Inflammatory factor IL-6", "setting": "IL-6 [2]", "value": "96.6 ± 9.8", "unit": "pg/L"}, {"measurement": "serum IL-6 concentration", "setting": "IL-6 [10]", "value": "decreased significantly and reached the normal level"}, {"measurement": "maximum concentration", "setting": "[11]; intravenous dose 20 mg/kg", "value": 1603, "unit": "ng/mL"}, {"measurement": "maximum concentration", "setting": "[11]; oral dose 100 mg/kg", "value": 2014, "unit": "ng/mL"}, {"measurement": "half-life", "setting": "[11]; iv, 20 mg/kg", "value": "30 to 60", "unit": "min"}, {"measurement": "half-life", "setting": "[11]; po, 100 mg/kg", "value": "30 to 60", "unit": "min"}, {"measurement": "expression of TNF-α protein (Western blot)", "setting": "TNF-α [12]", "value": "significantly down-regulated"}, {"measurement": "expression of TNF-α gene (RT-PCR)", "setting": "TNF-α [13]", "value": "significant down-regulated"}, {"measurement": "serum TNF-α concentration", "setting": "TNF-α [14]", "value": "decreased significantly and reached the normal level"}, {"measurement": "expression of TLR4 gene (RT-PCR)", "setting": "TLR4 [15]", "value": "significant down-regulated"}]}
{"smiles": "CCCCCC1C(=O)C(C(=O)CC(C)=O)CC1CC(=O)OC", "note": "(stereo not drawn) [Compound 3j, Methyl 2-(3-oxo-4-(3-oxobutanoyl)-2-pentylcyclopentyl)acetate]", "values": [{"measurement": "Inflammatory factor TNF-α", "setting": "TNF-α [1]", "value": "400.6 ± 60.2", "unit": "pg/L"}, {"measurement": "Inflammatory factor IL-1β", "setting": "IL-1β", "value": "488.8 ± 66.1", "unit": "pg/L"}, {"measurement": "Inflammatory factor IL-6", "setting": "IL-6 [2]", "value": "163.8 ± 25.9", "unit": "pg/L"}]}
{"smiles": "CCOC(=O)C1CCC(C(=O)CC(C)=O)C1=O", "note": "(stereo not drawn) [Compound 3h, Ethyl 2-oxo-3-(3-oxobutanoyl)cyclopentane-1-carboxylate]", "values": [{"measurement": "Inflammatory factor TNF-α", "setting": "TNF-α [1]", "value": "524.7 ± 48.5", "unit": "pg/L"}, {"measurement": "Inflammatory factor IL-1β", "setting": "IL-1β", "value": "506.0 ± 65.1", "unit": "pg/L"}, {"measurement": "Inflammatory factor IL-6", "setting": "IL-6 [2]", "value": "197.4 ± 21.3", "unit": "pg/L"}]}
{"smiles": "CC(=O)CC(=O)C1CCC(C(C)=O)C1=O", "note": "(stereo not drawn) [Compound 3i, 1-(3-Acetyl-2-oxocyclopentyl)butane-1,3-dione]", "values": [{"measurement": "Inflammatory factor TNF-α", "setting": "TNF-α [1]", "value": "424.5 ± 87.6", "unit": "pg/L"}, {"measurement": "Inflammatory factor IL-1β", "setting": "IL-1β", "value": "558.4 ± 66.9", "unit": "pg/L"}, {"measurement": "Inflammatory factor IL-6", "setting": "IL-6 [2]", "value": "205.2 ± 25.9", "unit": "pg/L"}]}
{"smiles": "CC(=O)CC(=O)C1CCCC1=O", "note": "(stereo not drawn) [Compound 3a, 1-(2-Oxocyclopentyl)butane-1,3-dione]", "values": [{"measurement": "Inflammatory factor TNF-α", "setting": "TNF-α [1]", "value": "520.6 ± 54.6", "unit": "pg/L"}, {"measurement": "Inflammatory factor IL-1β", "setting": "IL-1β", "value": "512.0 ± 85.0", "unit": "pg/L"}, {"measurement": "Inflammatory factor IL-6", "setting": "IL-6 [2]", "value": "196.2 ± 14.3", "unit": "pg/L"}]}
{"smiles": "CN(Cc1cnc2nc(N)nc(N)c2n1)c1ccc(C(=O)N[C@@H](CCC(=O)O)C(=O)O)cc1", "note": "[methotrexate, reference compound]", "values": [{"measurement": "Inflammatory factor TNF-α", "setting": "TNF-α [1]", "value": "236.8 ± 18.7", "unit": "pg/L"}, {"measurement": "Inflammatory factor IL-1β", "setting": "IL-1β", "value": "337.6 ± 47.8", "unit": "pg/L"}, {"measurement": "expression of TLR4 protein (immunofluorescence)", "setting": "TLR4 [5]", "value": "significantly down-regulated"}, {"measurement": "expression of TLR4 protein (Western blot)", "setting": "TLR4 [8]", "value": "significantly down-regulated"}, {"measurement": "expression of TNF-α protein (immunofluorescence)", "setting": "TNF-α [9]", "value": "significantly down-regulated"}, {"measurement": "Inflammatory factor IL-6", "setting": "IL-6 [2]", "value": "114.1 ± 2.8", "unit": "pg/L"}, {"measurement": "expression of TNF-α protein (Western blot)", "setting": "TNF-α [12]", "value": "significantly down-regulated"}, {"measurement": "expression of TNF-α gene (RT-PCR)", "setting": "TNF-α [13]", "value": "significantly down-regulated"}, {"measurement": "expression of TLR4 gene (RT-PCR)", "setting": "TLR4 [15]", "value": "significantly down-regulated"}]}
